Assay results taken from ChEMBL document CHEMBL1255410, “Activity of the investigational fluoroquinolone finafloxacin against ciprofloxacin-sensitive and -resistant Acinetobacter baumannii isolates” (2010).

What was measured:
Acinetobacter baumannii [1] = assay: Antimicrobial activity against Acinetobacter baumannii isolate 4 at pH 5.8; type: functional
Method in brief: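 Agar dilution MIC on Mueller-Hinton agar acidified with HCl before pouring antibiotic plates; agar pH checked after setting. Isolate has characterized gyrA/parC genes. Plates made the same day from fresh medium, and both drugs tested at the same time. Read-out: MIC (μg/ml).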

Acinetobacter baumannii [2] = assay: Antimicrobial activity against Acinetobacter baumannii isolate 44 harboring GyrA Ser83-Leu and ParC Glu84-Lys mutation at pH 7.2; type: functional
Method in brief: (§1)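 Agar dilution MIC on Mueller-Hinton agar. For the acidic condition, HCl was added to bring the agar to pH 5.8 before pouring the antibiotic plates, and the pH was checked after the agar set. The standard condition was pH 7.2. Both drugs' plates were made the same day from fresh medium, and MICs were read at the same time.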

Acinetobacter baumannii [3] = assay: Antimicrobial activity against Acinetobacter baumannii isolate 49 harboring GyrA Ser83-Leu and ParC Ser80-Leu mutation at pH 7.2; type: functional; method in brief: as §1
Acinetobacter baumannii [4] = assay: Antimicrobial activity against Acinetobacter baumannii isolate 16 at pH 7.2; type: functional
Method in brief: (§2)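 MIC by agar dilution on Mueller-Hinton agar under standard conditions (pH 7.2), against isolates with characterized gyrA/parC genes. Agar pH was checked after solidifying. Plates for both drugs were prepared the same day from freshly made media, and MICs were determined simultaneously with the pH 5.8 set.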

Acinetobacter baumannii [5] = assay: Antimicrobial activity against Acinetobacter baumannii isolate 14 at pH 7.2; type: functional; method in brief: as §2
Acinetobacter baumannii [6] = assay: Antimicrobial activity against Acinetobacter baumannii isolate 2 at pH 7.2; type: functional; method in brief: as §2
Acinetobacter baumannii [7] = assay: Antimicrobial activity against Acinetobacter baumannii isolate 2 at pH 5.8; type: functional
Method in brief: (§3)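 MIC by agar dilution on Mueller-Hinton agar acidified to pH 5.8 with HCl before antibiotic-containing plates were poured. Agar pH was rechecked once the agar had solidified. Isolates had characterized gyrA/parC genes. Plates for both drugs were made the same day from fresh media, and MICs were read in parallel with the standard-pH set.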

Acinetobacter baumannii [8] = assay: Antimicrobial activity against Acinetobacter baumannii isolate 33 harboring GyrA Ser83-Leu mutation at pH 7.2; type: functional; method in brief: as §1
Acinetobacter baumannii [9] = assay: Antimicrobial activity against Acinetobacter baumannii isolate 27 harboring GyrA Ser83-Leu mutation at pH 7.2; type: functional; method in brief: as §2
Acinetobacter baumannii [10] = assay: Antimicrobial activity against Acinetobacter baumannii isolate 7 at pH 7.2; type: functional
Method in brief: (§4)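 Agar dilution MIC on Mueller-Hinton agar under standard conditions (pH 7.2). Antibiotic-containing plates were made the same day from freshly prepared medium. Agar pH was checked after solidifying. Both fluoroquinolones were tested simultaneously against A. baumannii isolates with characterized gyrA/parC genes. MICs are in μg/ml.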

Acinetobacter baumannii [11] = assay: Antimicrobial activity against Acinetobacter baumannii isolate 10 at pH 5.8; type: functional; method in brief: as §3
Acinetobacter baumannii [12] = assay: Antimicrobial activity against Acinetobacter baumannii isolate 41 harboring GyrA Ser83-Leu mutation at pH 5.8; type: functional; method in brief: as §1
Acinetobacter baumannii [13] = assay: Antimicrobial activity against Acinetobacter baumannii isolate 12 at pH 5.8; type: functional; method in brief: as §3
Acinetobacter baumannii [14] = assay: Antimicrobial activity against Acinetobacter baumannii isolate 52 harboring GyrA Ser83-Leu and ParC Ser80-Leu mutation at pH 7.2; type: functional; method in brief: as §1
Acinetobacter baumannii [15] = assay: Antimicrobial activity against Acinetobacter baumannii isolate 6 at pH 5.8; type: functional
Method in brief: (§5)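 Agar dilution MIC on Mueller-Hinton agar acidified to pH 5.8 with HCl before the antibiotic-containing plates were poured. Agar pH was checked after solidifying. Plates were made the same day from fresh medium. Both fluoroquinolones were tested simultaneously against A. baumannii isolates with characterized gyrA/parC genes. MICs are in μg/ml.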

Acinetobacter baumannii [16] = assay: Antimicrobial activity against Acinetobacter baumannii isolate 33 harboring GyrA Ser83-Leu mutation at pH 5.8; type: functional; method in brief: as §1
Acinetobacter baumannii [17] = assay: Antimicrobial activity against Acinetobacter baumannii isolate 40 harboring GyrA Ser83-Leu mutation at pH 7.2; type: functional; method in brief: as §1
Acinetobacter baumannii [18] = assay: Antimicrobial activity against Acinetobacter baumannii isolate 1 at pH 5.8; type: functional; method in brief: as §3
Acinetobacter baumannii [19] = assay: Antimicrobial activity against Acinetobacter baumannii isolate 62 harboring GyrA Ser83-Leu and ParC Ser80-Leu mutation at pH 5.8; type: functional; method in brief: as §5
Acinetobacter baumannii [20] = assay: Antimicrobial activity against Acinetobacter baumannii isolate 61 harboring GyrA Ser83-Leu and ParC Ser80-Leu mutation at pH 5.8; type: functional; method in brief: as §5
Acinetobacter baumannii [21] = assay: Antimicrobial activity against Acinetobacter baumannii isolate 16 at pH 5.8; type: functional; method in brief: as §3
Acinetobacter baumannii [22] = assay: Antimicrobial activity against Acinetobacter baumannii isolate 60 harboring GyrA Ser83-Leu and ParC Ser80-Leu mutation at pH 7.2; type: functional; method in brief: as §4
Acinetobacter baumannii [23] = assay: Antimicrobial activity against Acinetobacter baumannii isolate 34 harboring GyrA Ser83-Leu mutation at pH 5.8; type: functional; method in brief: as §1
Acinetobacter baumannii [24] = assay: Antimicrobial activity against Acinetobacter baumannii isolate 55 harboring GyrA Ser83-Leu and ParC Ser80-Leu mutation at pH 5.8; type: functional; method in brief: as §1
Acinetobacter baumannii [25] = assay: Antimicrobial activity against Acinetobacter baumannii isolate 18 at pH 5.8; type: functional; method in brief: as §3
Acinetobacter baumannii [26] = assay: Antimicrobial activity against Acinetobacter baumannii isolate 31 harboring GyrA Ser83-Leu mutation at pH 7.2; type: functional; method in brief: as §2
Acinetobacter baumannii [27] = assay: Antimicrobial activity against Acinetobacter baumannii isolate 36 harboring GyrA Ser83-Leu mutation at pH 5.8; type: functional; method in brief: as §1
Acinetobacter baumannii [28] = assay: Antimicrobial activity against Acinetobacter baumannii isolate 25 harboring GyrA Ser83-Leu mutation at pH 5.8; type: functional; method in brief: as §3
Acinetobacter baumannii [29] = assay: Antimicrobial activity against Acinetobacter baumannii isolate 31 harboring GyrA Ser83-Leu mutation at pH 5.8; type: functional; method in brief: as §3
Acinetobacter baumannii [30] = assay: Antimicrobial activity against Acinetobacter baumannii isolate 12 at pH 7.2; type: functional; method in brief: as §2
Acinetobacter baumannii [31] = assay: Antimicrobial activity against Acinetobacter baumannii isolate 11 at pH 7.2; type: functional; method in brief: as §2
Acinetobacter baumannii [32] = assay: Antimicrobial activity against Acinetobacter baumannii isolate 63 harboring GyrA Ser83-Leu and ParC Glu84-Lys mutation at pH 5.8; type: functional; method in brief: as §5
Acinetobacter baumannii [33] = assay: Antimicrobial activity against Acinetobacter baumannii isolate 60 harboring GyrA Ser83-Leu and ParC Ser80-Leu mutation at pH 5.8
Acinetobacter baumannii [34] = assay: Antimicrobial activity against Acinetobacter baumannii isolate 21 harboring GyrA Ser83-Leu mutation at pH 5.8; type: functional; method in brief: as §3
Acinetobacter baumannii [35] = assay: Antimicrobial activity against Acinetobacter baumannii isolate 13 at pH 7.2; type: functional; method in brief: as §2
Acinetobacter baumannii [36] = assay: Antimicrobial activity against Acinetobacter baumannii isolate 45 harboring GyrA Ser83-Leu and ParC Ser80-Leu mutation at pH 5.8; type: functional; method in brief: as §1
Acinetobacter baumannii [37] = assay: Antimicrobial activity against Acinetobacter baumannii isolate 35 harboring GyrA Ser83-Leu mutation at pH 7.2; type: functional; method in brief: as §1
Acinetobacter baumannii [38] = assay: Antimicrobial activity against Acinetobacter baumannii isolate 65 harboring GyrA Ser83-Leu and ParC Ser80-Leu mutation at pH 7.2; type: functional; method in brief: as §4
Acinetobacter baumannii [39] = assay: Antimicrobial activity against Acinetobacter baumannii isolate 4 at pH 7.2; type: functional; method in brief: as §1
Acinetobacter baumannii [40] = assay: Antimicrobial activity against Acinetobacter baumannii isolate 35 harboring GyrA Ser83-Leu mutation at pH 5.8; type: functional; method in brief: as §1
Acinetobacter baumannii [41] = assay: Antimicrobial activity against Acinetobacter baumannii isolate 9 at pH 5.8; type: functional; method in brief: as §5
Acinetobacter baumannii [42] = assay: Antimicrobial activity against Acinetobacter baumannii isolate 58 harboring GyrA Ser83-Leu and ParC Ser80-Leu mutation at pH 5.8; type: functional; method in brief: as §5

Measured: MIC

N#Cc1c(N2C[C@@H]3NCCO[C@H]3C2)c(F)cc2c(=O)c(C(=O)O)cn(C3CC3)c12 [FINAFLOXACIN]
4 µg/mL: Acinetobacter baumannii [24] | Acinetobacter baumannii [42]
0.06 µg/mL: Acinetobacter baumannii [15] | Acinetobacter baumannii [18]
64 µg/mL: Acinetobacter baumannii [22] | Acinetobacter baumannii [38]
1 µg/mL: Acinetobacter baumannii [4] | Acinetobacter baumannii [5] | Acinetobacter baumannii [16] | Acinetobacter baumannii [29] | Acinetobacter baumannii [30] | Acinetobacter baumannii [35]
8 µg/mL: Acinetobacter baumannii [19] | Acinetobacter baumannii [20] | Acinetobacter baumannii [33]
0.25 µg/mL: Acinetobacter baumannii [10] | Acinetobacter baumannii [31] | Acinetobacter baumannii [34] | Acinetobacter baumannii [39]
32 µg/mL: Acinetobacter baumannii [14]
2 µg/mL: Acinetobacter baumannii [12] | Acinetobacter baumannii [23] | Acinetobacter baumannii [27] | Acinetobacter baumannii [28] | Acinetobacter baumannii [32] | Acinetobacter baumannii [36] | Acinetobacter baumannii [40]
0.03 µg/mL: Acinetobacter baumannii [1]
0.12 µg/mL: Acinetobacter baumannii [7] | Acinetobacter baumannii [11] | Acinetobacter baumannii [13] | Acinetobacter baumannii [21] | Acinetobacter baumannii [25] | Acinetobacter baumannii [41]
0.5 µg/mL: Acinetobacter baumannii [6]
16 µg/mL: all other assays above
